Screens as filed in PubChem BioAssay.
L major viab – Leishmania major promastigote growth inhibition | hit rate 9% among 200,000 | AID 1063 | inhibition, % at 10 µM | Leishmania major promastigotes, resazurin fluorescence viability; in the data active = inhibition above about 50%;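 also: promastigotes grown with compound for 44 hours at 28 °C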
ABCG2 block – blocks JC-1 efflux by human ABCG2 transporter. inhibition, % at 6.6 µM. IgMXP3 cells, flow cytometry. hit rate 0.1% among 190,000;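 active = inhibition above 80%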;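 also: 0% = DMSO and 100% = nicardipine control wells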
Target sequence (Q9UNQ0 whole entry, looked up): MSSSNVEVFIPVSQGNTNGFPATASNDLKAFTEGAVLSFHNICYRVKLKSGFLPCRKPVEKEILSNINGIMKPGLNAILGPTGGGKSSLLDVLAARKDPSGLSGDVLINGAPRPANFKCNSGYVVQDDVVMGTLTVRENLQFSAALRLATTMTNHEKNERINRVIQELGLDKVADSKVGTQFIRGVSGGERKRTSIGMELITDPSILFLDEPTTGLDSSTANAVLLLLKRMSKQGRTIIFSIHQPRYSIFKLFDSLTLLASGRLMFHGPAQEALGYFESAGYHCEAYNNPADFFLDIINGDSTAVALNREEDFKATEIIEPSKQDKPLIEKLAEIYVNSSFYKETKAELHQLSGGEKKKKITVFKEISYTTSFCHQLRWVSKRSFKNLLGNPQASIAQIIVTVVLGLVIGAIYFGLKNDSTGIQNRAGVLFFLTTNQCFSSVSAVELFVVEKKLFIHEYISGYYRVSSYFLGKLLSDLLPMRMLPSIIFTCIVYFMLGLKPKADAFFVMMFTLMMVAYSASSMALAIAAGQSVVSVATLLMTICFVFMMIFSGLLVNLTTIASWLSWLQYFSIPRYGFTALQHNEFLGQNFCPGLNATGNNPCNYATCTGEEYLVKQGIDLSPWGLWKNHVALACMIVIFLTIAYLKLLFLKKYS
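Read-out basis: Efflux inhibition in percent versus controls | Test system: ABCG2 IgMXP3 and barcoded ABCB1 CCRF-Adr cell mix | Quantity: 3 million cells/mL in well | Schedule: 10 min at 25 °C | Control set: Nicardipine as high control, DMSO as low control | Reagent: JC-1 as fluorescent efflux pump substrate | Signal: Flow cytometry of retained JC-1 fluorescence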
WT yeast gro inh – growth inhibition of WT yeast, mitochondrial fusion screen; mitochondrial fusion phenotypic screen, WT strain; inhibition, % at 10 µM; hit rate 2.1% among 190,000; in the data active = inhibition above about 58%; tested in S. cerevisiae
ABCB1 inh – inhibitors of human ABCB1 transporter, ABCG2 counter-screen; P08183; CCRF-Adr cells, JC-1 efflux, flow cytometry; inhibition, % at 6.6 µM; hit rate 0.067% among 190,000; AID 1326; in the data active = inhibition above about 40%;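 also: 0% = vehicle and 100% = reference inhibitor; higher value means more JC-1 retained so stronger ABCB1 efflux block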
RAM network inh – blocks the yeast RAM network; S. cerevisiae dse1pr::URA3 reporter, 5-FOA growth OD615, 2 d; analog-sensitive cbk1-as2 kinase mutant strain; inhibition, % at 50 µM; hit rate 1.8% among 190,000; AID 868;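 active = inhibition above a set limit, 3 SD over mean compound inhibition, cut at about 8.4% in these data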;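 also: 0% = DMSO-only wells with no growth and 100% = 10 µM 1-NA-PP1 full growth; inhibition rescues growth on 5-FOA so higher OD means more RAM inhibition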
* marks the source's active call; other numbers are inactive results. Most compounds without a hit are left out; they make up all but 12% or so of the library.

How did O=C(Nc1nc(COc2ccccc2)cs1)C12CC3CC(CC(C3)C1)C2 do in these assays?
L major viab: 99.5*; ABCG2 block: 1.6; WT yeast gro inh: 59.5*; ABCB1 inh: 0.1; RAM network inh: 9.4*

Results for O=C(N/N=C\c1cc(Cl)ccc1O)c1ccc(S(=O)(=O)N2CCCCC2)cc1 ?
L major viab: 97.6*; ABCG2 block: 5.8; WT yeast gro inh: 11.0; ABCB1 inh: -0.6; RAM network inh: 3.4

How did O=C(N/N=C/C(Br)=C\c1ccccc1)c1n[nH]c2c1CCC2 do in these assays?
L major viab: 53.8*; ABCG2 block: -1.2; WT yeast gro inh: 39.9; ABCB1 inh: -0.4; RAM network inh: -1.3

What do the screens show for `CCOc1ncccc1C(=O)OC(C)C(=O)NC(=O)NC1CCCCC1` (configuration not stated)?
L major viab: 24.6; ABCG2 block: 13.7; WT yeast gro inh: 7.5; ABCB1 inh: 3.1; RAM network inh: -0.5

Results for O=C(COC(=O)CCCc1nc2ccccc2s1)Nc1ncc(Cl)cc1Cl ?
L major viab: -2.1; ABCG2 block: -0.1; WT yeast gro inh: 13.0; ABCB1 inh: -0.1; RAM network inh: 1.4

What do the screens show for `O=C(CSc1ncn[nH]1)Nc1ccc2c(c1)CCC2`?
L major viab: -4.1; ABCG2 block: 1.1; WT yeast gro inh: -15.4; ABCB1 inh: 0.2; RAM network inh: 0.3

Results for O=C(NCCSCc1ccc(Cl)cc1Cl)c1ccc(CN2CCOCC2)cc1 ?
L major viab: 89.4*; ABCG2 block: 6.6; WT yeast gro inh: 55.4; ABCB1 inh: 2.0; RAM network inh: -0.4

How did Cc1ccc(C(=O)NC(=S)Nc2ccc(S(=O)(=O)N(C)c3ccccc3)cc2)cc1 do in these assays?
L major viab: -1.8; ABCG2 block: 0.8; WT yeast gro inh: 13.0; ABCB1 inh: 0.2; RAM network inh: 4.6

What do the screens show for `COc1nnc(-c2ccc(N3CCCCC3)c(NC(=O)C3CCCCC3)c2)c2ccccc12`?
L major viab: 54.3*; ABCG2 block: 5.0; WT yeast gro inh: 5.7; ABCB1 inh: 1.4; RAM network inh: 0.8

How did CCCC[N+](CC#Cc1ccccc1)(CCCC)CCCS(=O)(=O)[O-] do in these assays?
L major viab: -8.9; ABCG2 block: 4.5; WT yeast gro inh: -7.2; ABCB1 inh: 2.0; RAM network inh: 1.0

How did CC(C)c1ccc(NC(=O)Cn2cccc2C2=NC(c3ccccc3)CO2)cc1 (configuration not stated) do in these assays?
L major viab: 86.8*; ABCG2 block: 5.0; WT yeast gro inh: 7.3; ABCB1 inh: 0.9; RAM network inh: 4.8

Results for Cc1cc(C)n(CC2CC(=O)N(c3ccc(Cl)c(Cl)c3)C2=O)n1 (configuration not stated) ?
L major viab: -4.1; ABCG2 block: 8.3; WT yeast gro inh: -1.2; ABCB1 inh: 1.3; RAM network inh: -1.2

How did Cc1ccc2[nH]c(=O)c(COC(=O)c3cccs3)cc2c1 do in these assays?
L major viab: -7.2; ABCG2 block: 2.5; WT yeast gro inh: -5.5; ABCB1 inh: 0.3; RAM network inh: 1.5

How did Cc1ccc(Nc2ccc([N+](=O)[O-])nc2[N+](=O)[O-])cc1 do in these assays?
L major viab: 69.8*; ABCG2 block: 3.6; WT yeast gro inh: 6.8; ABCB1 inh: 0.3; RAM network inh: 2.3

What do the screens show for `O=C(COC(=O)COc1ccccc1)Nc1ccc(S(=O)(=O)N2CCOCC2)cc1`?
L major viab: -0.6; ABCG2 block: -2.4; WT yeast gro inh: -7.7; ABCB1 inh: -0.2; RAM network inh: 2.5

Results for COc1cc(/C=C\C(=O)NCc2ccc3[nH]c(C)cc3c2)cc(OC)c1OC ?
L major viab: -1.5; ABCG2 block: 8.3; WT yeast gro inh: 9.6; ABCB1 inh: 2.0; RAM network inh: 1.8

Results for C=CCn1c(SCC(=O)Nc2cc(OC)c(NC(=O)c3ccco3)cc2OC)nnc1-c1ccncc1 ?
L major viab: -0.7; ABCG2 block: 6.2; WT yeast gro inh: -24.5; ABCB1 inh: 0.4; RAM network inh: 8.6*

What do the screens show for `COc1ccc(S(=O)(=O)Cc2ccc(C(=O)N3CCN(C4CCCCC4)CC3)o2)cc1`?
L major viab: 99.4*; ABCG2 block: 0.9; WT yeast gro inh: -0.6; ABCB1 inh: 0.1; RAM network inh: 0.0

Results for COc1ccc(/C=C/C(=O)Nc2cc(C)nn2-c2nc3ccccc3[nH]2)cc1 ?
L major viab: -0.1; ABCG2 block: -1.0; WT yeast gro inh: 2.9; ABCB1 inh: -0.2; RAM network inh: 4.7

What do the screens show for `CC(C)c1ccc(C(=O)N2CCN(CCO)CC2)cc1`?
L major viab: -1.2; ABCG2 block: 3.1; WT yeast gro inh: 8.2; ABCB1 inh: 0.7; RAM network inh: 0.1

Results for C=CCn1cnc2scc(-c3ccc(C)cc3)c2c1=O ?
L major viab: -4.1; ABCG2 block: 4.0; WT yeast gro inh: -7.4; ABCB1 inh: 0.8; RAM network inh: -0.2

How did CC1=C(C)/C(=N\OC(=O)/C=C/c2ccccc2)C=CC1=O do in these assays?
L major viab: 100.5*; ABCG2 block: 0.7; WT yeast gro inh: 6.1; ABCB1 inh: 0.2; RAM network inh: 3.8

How did Cc1ccn2cc(-c3cccc(NC(=O)C(C)C)c3)nc2c1 do in these assays?
L major viab: 7.1; ABCG2 block: 7.0; WT yeast gro inh: 17.9; ABCB1 inh: 0.0; RAM network inh: -1.6

How did Cc1ccnc2nc(C(=O)OCC(=O)NC(=O)NCc3ccco3)nn12 do in these assays?
L major viab: -4.4; ABCG2 block: 2.3; WT yeast gro inh: 14.9; ABCB1 inh: 0.1; RAM network inh: 2.5

What do the screens show for `COc1ccc(Cn2c(SCc3ccc(C)cc3)nc3cc(OC)c(OC)cc3c2=N)cc1Cl`?
L major viab: 100.4*; ABCG2 block: 5.2; WT yeast gro inh: 96.4; ABCB1 inh: 17.0; RAM network inh: -0.7

What do the screens show for `Cc1ccc2nc(/C(C#N)=C\c3cc(C)n(-c4cccc([N+](=O)[O-])c4)c3C)[nH]c2c1`?
L major viab: 85.0*; ABCG2 block: -0.9; WT yeast gro inh: 21.8; ABCB1 inh: -0.3; RAM network inh: 7.3

What do the screens show for `Cc1ccc(C(=O)C2CCN(CC(=O)Nc3nc(C)cs3)CC2)cc1`?
L major viab: 11.6; ABCG2 block: 30.0; WT yeast gro inh: 4.1; ABCB1 inh: -0.5; RAM network inh: 1.9

What do the screens show for `COc1ccccc1OCCNc1cc(N2CCCCC2)ccc1[N+](=O)[O-]`?
L major viab: 6.8; ABCG2 block: 14.8; WT yeast gro inh: 11.4; ABCB1 inh: 1.2; RAM network inh: 11.0*

How did O=S(=O)(NCC(c1cccnc1)N1CCN(c2ccc(F)cc2)CC1)c1ccccc1 (configuration not stated) do in these assays?
L major viab: 91.9*

Results for O=C(Nc1ccc(Br)cc1)c1ccc(Br)c(S(=O)(=O)Nc2cccnc2)c1 ?
L major viab: 72.7*; ABCG2 block: -3.7; WT yeast gro inh: -12.2; ABCB1 inh: -0.6; RAM network inh: 6.5

Results for COc1ccc(NC(=O)c2cnc(C)cn2)c2ncccc12 ?
L major viab: 85.8*; ABCG2 block: 5.7; WT yeast gro inh: -57.9; ABCB1 inh: 0.7; RAM network inh: 1.8

How did COC(=O)[C@@]1(Cc2ccc(OC)cc2)[C@@H]2[C@@H](CC(=O)[C@H]2CC(=O)C(=O)N(C)C)CN1C(=O)c1ccccc1 do in these assays?
L major viab: 15.4; ABCG2 block: 3.2; WT yeast gro inh: -4.3; ABCB1 inh: 2.2; RAM network inh: -0.3
